Screening data deposited in PubChem by Broad Institute.
Vif inh: blocks HIV Vif function; inhibition, % at 7.49 µM; 340,000 tested, 0.35% active; HEK293T cells, Vif self-association by quenched fluorescence, imaging, 24 h; AID 602346; in the data active means inhibition above about 50%, passing the limit was not always enough
PglD DTNB: blocks C. jejuni PglD acetyltransferase activity | purified PglD enzyme, DTNB colorimetric CoA detection | inhibition, % at 12.5 µM | 360,000 tested, 0.098% active; in the data active means inhibition above about 16%, passing the limit was not always enough
Cneo AK release: causes C. neoformans cell lysis; adenylate kinase release luminescence, 4 h; normalised: neutral wells 0, clomiphene wells 100; lysis activity, % at 15 µM; 360,000 tested, 0.2% active;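 active means mean lysis activity across replicates of at least 80%, whatever share of replicates individually reach that level; inactive means mean lysis activity below 80%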
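Material – Cryptococcus neoformans yeast cells · Quantity – 5 × 10^6 yeast cells/mL · Buffer or medium – YPD medium · Compound – single dose · Timing – 4 h static compound exposure, 37 °C, read 1 h post-reagent · Signal – adenylate kinase release luminescence · Read-out basis – lysis from increased AK signal · Benchmarks – Clomiphene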
rRNA inh HTS: selective bacterial rRNA inhibition in E. coli | 350,000 tested, 1.6% active | E. coli WT GFP vs humanized-ribosome RFP mutants, fluorescence, 24 h; active compounds read low; DMSO median 0, no signal -100 | GFP signal change (wild-type ribosome), % (no concentration beside the values);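 active means significant combined selectivity score with lowered wild-type GFP, culture density cut under 30%, mutant RFP and density less affected; inactive means any of these conditions unmet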
FGF22 binding: binders of recombinant human FGF22 by thermal shift; Q9HCT0; SYPRO orange fluorescence; percent of sucrose octasulfate shift, DMSO zero; activity (Tm shift, normalised), % at 9.99 µM; 340,000 tested, 1.5% active; AID 651658;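 active means mean Tm shift, scaled 0 neutral to 100 positive control, at about 1.3% or above, every replicate too, limit read from the data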
Target sequence (Q9HCT0 whole entry, looked up): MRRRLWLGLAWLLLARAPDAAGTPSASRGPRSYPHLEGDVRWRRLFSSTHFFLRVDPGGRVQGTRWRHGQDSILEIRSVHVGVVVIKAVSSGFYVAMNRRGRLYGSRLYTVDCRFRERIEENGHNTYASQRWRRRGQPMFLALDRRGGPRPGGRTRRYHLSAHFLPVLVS
PGC1a acetyl inh: PGC1a acetylation modulation, inhibitor mode; 350,000 tested, 0.17% active; inhibition, % at 15.6 µM; U2OS PGC1a acetylation, AlphaScreen anti-acetyl-lysine; with virally co-expressed GCN5 acetyltransferase;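 active means every replicate shows inhibition of at least 40%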;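 further: 0% = neutral control wells and 100% = positive control wells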
The depositor's hits bear a star; / = no result shown. Most compounds without a hit are left out; they make up all but 2.9% or so of the library.

SMILES	Vif inh	PglD DTNB	Cneo AK release	rRNA inh HTS	FGF22 binding	PGC1a acetyl inh
COc1ccccc1OCCCn1cc(C=O)c2ccccc21	-18	-4	4	-18	0	-22
FC(F)(F)CN1C[C@@H]2C(c3ccccc3)[C@H](C1)N2CC1CC1 (some centres not stated)	/	/	/	-2	/	/
O=C(c1ccc(Cl)cc1)C1CCCN(Cc2cccc3ncccc23)C1 (configuration not stated)	1	/	/	-31	0	17
NC(Cc1nc2ccccc2[nH]1)c1ccc(Cl)cc1 (configuration not stated)	0	1	-22	-45*	0	-7
CC=Cc1ccc2n(c1=O)C[C@@H]1[C@@H](CO)[C@H](C(=O)N(C)C)[C@H]2N1C (mixture of isomers)	/	-2	7	-1	0	/
CCCN1[C@@H]2Cn3c(ccc(-c4cccc(C(=O)N(C)C)c4)c3=O)[C@H]1[C@@H](C(=O)OC)[C@@H]2CO	/	1	0	1	1	/
CCCN1[C@@H]2c3ccc(-c4ccccc4)c(=O)n3C[C@H]1[C@H](CO)[C@H]2C(=O)OC	/	-1	0	2	0	/
C[C@]12CC[C@@H](O)C[C@H]1CC[C@@H]1[C@@H]2CC[C@]2(C)C(=O)CC[C@@H]12	11	-3	2	/	0	-15
Clc1cccc(NC2=NCCS2)c1	-1	/	/	-16	0	/
Cc1cc(OC(=O)N(C)C)nc(SCc2c(Cl)cccc2Cl)n1	5	/	/	-18*	0	1
O=C(NCNC(=O)NC1C(=O)NC(=O)N1CO)NC1C(=O)NC(=O)N1CO (configuration not stated)	123*	0	0	/	0	20
C[C@]12CCC3C(CC[C@H]4[C@@H](O)[C@H](O)CC[C@]34C)C1CCC2=O (some centres not stated)	3	-2	0	-22*	46*	0
CCOc1ccc2nc(N=Nc3c(O)[nH]c(=O)[nH]c3=O)sc2c1	-2	7	3	-20*	0	-3
Nc1cc(N2CCNCC2)ccc1[N+](=O)[O-]	4	/	/	/	/	/
CC(=O)c1c(C)n(C2CCCCC2)c2ccc(O)cc12	-9	/	/	19	-1	55*
CCOC(=O)[C@]12Cc3ccccc3[C@H]1N(C(C)C)C(=O)c1cc(OC)ccc12	/	/	/	-43	0	/
COc1ccccc1-n1c(Cc2ccccc2)nc2ccccc2c1=O	13	3	-1	-22*	1	-4
N/C(=N\[N+](=O)[O-])N1CCN(C(=O)c2ccccc2)CC1	/	/	/	23	0	/
O=C(c1ccc(Cl)cc1)C1CCCN(Cc2cccc3cccnc23)C1 (configuration not stated)	-6	-4	2	-23*	0	-6
FC(F)(F)c1cccc(NC2=NCCS2)c1	-6	/	/	-18	44*	/
CCC(c1nnnn1-c1ccc(OC)cc1)N1CCC(n2c(=O)[nH]c3ccccc32)CC1 (configuration not stated)	-1	1	-5	0	0	0
O=C(Nc1ccc2c(c1)OCO2)c1cn(Cc2ccc(F)cc2)nn1	53*	-3	-2	/	/	-4
Fc1ccc(CCNCc2ccc(Br)cc2)cc1	-12	16	2	1	44*	5
COc1ccc(C#Cc2ccc([C@H]3[C@H](CO)N4CCCCN(C(=O)Cc5cccnc5)C[C@@H]34)cc2)cc1	/	2	4	-60	0	-3
CCCCC/C(=N/O)c1c(C)[nH]c2ccccc12	-7	/	/	-21*	0	/
SMILES	Vif inh	PglD DTNB	Cneo AK release	rRNA inh HTS	FGF22 binding	PGC1a acetyl inh
COC(=O)c1c(C)n(Cc2ccccc2)c2ccc(O)cc12	-2	-1	-8	-32	0	12
COC(=O)C12OCC34C(CC5C(C)=C(O)C(=O)CC5(C)C3C(O)C1O)OC(=O)C(OC(=O)/C=C(\C)C(C)C)C24 (configuration not stated)	-28	/	/	3	0	86*
O=C(O)[C@@H]1[C@@H](CO)[C@@H]2Cn3c(ccc(C4=CCCCC4)c3=O)[C@H]1N2CCc1ccccc1	/	/	/	-4	/	/
O=C(/C=C/C=C/c1ccccc1)CC1(O)C(=O)Nc2ccccc21 (configuration not stated)	-2	/	/	-13	43*	3
CCCCn1nnnc1C(C1CC1)N1CCC(n2c(=O)[nH]c3ccccc32)CC1 (configuration not stated)	-7	-1	-1	-20*	0	-9
CCOc1ccc2nc(N=Nc3c(O)[nH]c(=S)[nH]c3=O)sc2c1	-6	/	/	-34*	1	/
O=C(Cc1ccccn1)N1CCCCN2[C@H](CO)[C@H](c3ccc(-c4ccccc4F)cc3)[C@@H]2C1	/	2	3	-3	0	15
CNc1cc(N2CCNCC2)ccc1[N+](=O)[O-]	51*	/	/	1	0	0
FC(F)(F)CN1C[C@@H]2N[C@H](C1)C2c1ccc(Br)cc1 (some centres not stated)	/	/	/	-1	/	/
CN(C)C(=O)Oc1c(Cl)cc(Cl)c2ccccc12	6	6	2	/	/	0
C[C@]12CCC3[C@@H](CC[C@H]4C[C@@H](O)CC[C@]34C)C1CCC2=O (some centres not stated)	-14	-3	-1	-19	0	-8
COc1ccccc1N1CCN(Cc2ccc(Br)cc2)CC1	3	-2	-3	-28*	0	-20
COc1ccc(C#Cc2ccc([C@H]3[C@H]4CN(C(=O)Cc5cccnc5)CCCCN4[C@H]3CO)cc2)cc1	/	-1	0	-41	0	-12
CNC1(c2ccc(F)cc2)CCCCC1	4	/	/	3	0	/
CCCC/C(=N/O)c1c(C)[nH]c2ccccc12	0	/	/	-11	0	6
